From the RNAGym collection of RNA variant scans (doi:10.1126/science.aae0568)
This sample holds only a part of the variants without activity.

B1: tRNA (parent)
chain: GUUCCGUUGGCGUAAUGGUAACGCGUCUCCCUCCUAAGGAGAAGACUGCGGGUUCGAGUCCCGUACGGAACG

Variants of: B1
Assay: yeast fitness relative to wild type (ratio to wild type); higher = fitter; tRNA-Arg(CCU), competitive growth, 37 C, YPD
How it was run: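 Genotype frequency changes were the basis for Darwinian fitness relative to wild type. The frequencies came from 100-nucleotide paired-end sequencing of gene amplicons from the start population and each end population of pooled yeast strains with tRNA-Arg(CCU) gene variants at the native locus. Competition ran in YPD at 37°C for 24 hours in six replicates, genotypes needed ≥ 100 starting reads, and estimates < 0.5 were set to 0.5.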

Going from C11A A15G A40G to G10C C22A G56C A65G, the yeast fitness falls from 0.824 to at most 0.5.

G10C C29G A65C and G10C A21G C55G A57G C60A cannot be ordered by yeast fitness: at most 0.5 for the first, at most 0.5 for the second.

First: G10C C29U A40U A65U
Second: G10C G12C G39A C61U A69C
The yeast fitness of the first is lower: at most 0.5 for the first, 0.528 for the second.

First: C11A A42G
Second: G10C C31A U35C A45U
The yeast fitness of the first is higher: 0.631 for the first, at most 0.5 for the second.

Compared with G10C U47C G67C, G10C C29G U53A is lower in yeast fitness: 0.536 for the first, at most 0.5 for the second.

C11A A15U A20C C34G C66U and G10C C30A C66A cannot be ordered by yeast fitness: at most 0.5 for the first, at most 0.5 for the second.

G10C C30A C66U and G10C C22U U59G C60U cannot be ordered by yeast fitness: at most 0.5 for the first, at most 0.5 for the second.

G10C C27G C30G G48C A65C and G10C C30G C49G cannot be ordered by yeast fitness: at most 0.5 for the first, at most 0.5 for the second.

Going from G10C C33A A36U U53A U54A to G10C C24A G51A A65G A70C, the yeast fitness rises from at most 0.5 to 0.55.

G10C A36U U64C C66U A70C and G10C C11A A37C C49G G68C A69G cannot be ordered by yeast fitness: at most 0.5 for the first, at most 0.5 for the second.

Going from C11A C22U C55A to C11A A43G A65C, the yeast fitness rises from at most 0.5 to 0.501.

First: G10C C29G A40U C49G
Second: G10C A65C
The yeast fitness of the first is lower: at most 0.5 for the first, 0.76 for the second.

Compared with G10C A65G, G10C A65U is higher in yeast fitness: 0.719 for the first, 0.767 for the second.

Compared with C11A A43U U64C, G10C U13A G25A is higher in yeast fitness: at most 0.5 for the first, 0.534 for the second.

Going from G10C G38C to G10C C33A C62A, the yeast fitness rises from 0.538 to 0.652.

C11A A37C A45G and G10C C22G C29G C46U A65C cannot be ordered by yeast fitness: at most 0.5 for the first, at most 0.5 for the second.

First: G10C U64A
Second: C11A A20U C29U C33G
The yeast fitness of the first is higher: 0.671 for the first, 0.578 for the second.

Going from G10C C34A A57U G67C to G10C A45U G48C, the yeast fitness falls from 0.64 to 0.53.

C11A A15G A40G C49U C60A C61A and G10C C11A C49G C55A cannot be ordered by yeast fitness: at most 0.5 for the first, at most 0.5 for the second.

G10C G52C and C11A A21G C22G A37G cannot be ordered by yeast fitness: at most 0.5 for the first, at most 0.5 for the second.

Going from G10C C31A U32C G39A G52C to G10C C11U G25C C30G G67C, the yeast fitness rises from at most 0.5 to 0.511.

G10C U35G and G10C U16A C30U U64A cannot be ordered by yeast fitness: at most 0.5 for the first, at most 0.5 for the second.

C11A A21G C62G C66U and C11A A43G G50C G56C cannot be ordered by yeast fitness: at most 0.5 for the first, at most 0.5 for the second.

G10C C62U U64A and G10C C34U A65G cannot be ordered by yeast fitness: at most 0.5 for the first, at most 0.5 for the second.

Going from G10U A40G G58A G68C to G10C C61A A69G, the yeast fitness falls from 0.631 to at most 0.5.

G10C U26A C34G and G10C C31G C33U C60U cannot be ordered by yeast fitness: at most 0.5 for the first, at most 0.5 for the second.

Compared with C11A A15G, C11A A15U is lower in yeast fitness: 0.711 for the first, 0.658 for the second.

Going from G10C G18A C22U to G10C A42G, the yeast fitness falls from 0.633 to 0.57.

First: C11A A40G C49G C62G
Second: G10C C46A C55U
The yeast fitness of the first is higher: 0.794 for the first, 0.603 for the second.

Going from G10C U19A C29G C34U to G10C U26A C27U C31G A42U U47A U53C, the yeast fitness rises from at most 0.5 to 0.721.

Going from G10C G67C to G10C G67A, the yeast fitness rises from 0.67 to 0.673.

C11A A21G C34G G38C C62G A69C and C11A A20C A21G U47C G56C U64C G68C cannot be ordered by yeast fitness: at most 0.5 for the first, at most 0.5 for the second.

C11A A21C A42C C61U and G10C U35G A43C U47C C55U C66U cannot be ordered by yeast fitness: at most 0.5 for the first, at most 0.5 for the second.

C11A C24U C34A A37U and C11A A21U G58C A70C cannot be ordered by yeast fitness: at most 0.5 for the first, at most 0.5 for the second.

Compared with G10C C24U C34U A36U C46A A69C, G10C G68U is higher in yeast fitness: at most 0.5 for the first, 0.693 for the second.

Compared with G10C C29G U32G, C11A C22U U26G A40U G48C is higher in yeast fitness: at most 0.5 for the first, 0.537 for the second.

First: C11A A20C U28C A37U A40C G48A
Second: C11A A42C G58A
The yeast fitness of the first is lower: at most 0.5 for the first, 0.742 for the second.

Compared with G10C C33A G56C, G10C A36C G48A C62U is lower in yeast fitness: 0.577 for the first, 0.555 for the second.

First: G10U A43G C46U
Second: G10C C22U A70G
The yeast fitness of the first is lower: at most 0.5 for the first, 0.513 for the second.

Compared with G10C U13A, G10C U32C is higher in yeast fitness: 0.549 for the first, 0.73 for the second.

First: G10C U32A
Second: C11A C24G C30U C31U C61U G67C
The yeast fitness of the first is higher: 0.53 for the first, at most 0.5 for the second.

First: G10C A45G C61A A70G
Second: G10C C29A C33A G52A
The yeast fitness of the first is lower: at most 0.5 for the first, 0.57 for the second.

Compared with G10C A37G, G10C A57G A69U is lower in yeast fitness: 0.656 for the first, 0.559 for the second.

G10C A36U C60G and C11A C22G C29G U53A C55G cannot be ordered by yeast fitness: at most 0.5 for the first, at most 0.5 for the second.

Going from G10C A45U C49G to G10C U26A C27U C34U C49U, the yeast fitness rises from 0.583 to 0.602.

G10C C24G G50A and C11A A42G A43U C46U G67A A69C cannot be ordered by yeast fitness: at most 0.5 for the first, at most 0.5 for the second.

Going from G10C G23A to G10C C29G A40G, the yeast fitness falls from 0.57 to at most 0.5.

Compared with G10C C24U C46U U64C, G10C A21G is higher in yeast fitness: at most 0.5 for the first, 0.633 for the second.

G10C G50A U59A G67C and C11A A20U G38A A45C cannot be ordered by yeast fitness: at most 0.5 for the first, at most 0.5 for the second.

G10C A57C and G10C A42U C61U C62U cannot be ordered by yeast fitness: at most 0.5 for the first, at most 0.5 for the second.

G10C C24G U28C A37G U47A and C11A A21U U54G A65C cannot be ordered by yeast fitness: at most 0.5 for the first, at most 0.5 for the second.

Going from C11A C22G C29U U32C to G10C C29G A42U, the yeast fitness falls from 0.706 to 0.554.

Compared with G10U, C11A A36G C49G C60U G68A is lower in yeast fitness: 0.887 for the first, at most 0.5 for the second.

Compared with C11A A42G A43G C61A, G10U A69C is higher in yeast fitness: at most 0.5 for the first, 0.827 for the second.

C11A C24U C27A C62G and G10U A15U C31G G50C U59C C62U cannot be ordered by yeast fitness: at most 0.5 for the first, at most 0.5 for the second.

Going from G10C A45U to G10C A36C C55G, the yeast fitness falls from 0.778 to at most 0.5.

First: G10C G18C A42G G68A
Second: G10C C22U C61U
The yeast fitness of the first is lower: at most 0.5 for the first, 0.518 for the second.

G10C C22U U26A C49U A65U and C11A A15C C24G C34A cannot be ordered by yeast fitness: at most 0.5 for the first, at most 0.5 for the second.

Going from C11A A21C C31A C46G to G10C C46U C66U, the yeast fitness rises from at most 0.5 to 0.561.

Going from G10C A36U A69U to G10C U28A, the yeast fitness rises from at most 0.5 to 0.59.

G10C G17A U28G G39A C49A and G10C G17A U35G cannot be ordered by yeast fitness: at most 0.5 for the first, at most 0.5 for the second.

G10C U32C C66G and G10C C27U G63C cannot be ordered by yeast fitness: at most 0.5 for the first, at most 0.5 for the second.

First: C11A C24G C30G
Second: C11A A21G C34U A37G C62A
The yeast fitness of the first is higher: 0.599 for the first, at most 0.5 for the second.

Compared with C11A C24U C31U, C11A A45U G50U U54C U64A is lower in yeast fitness: 0.547 for the first, at most 0.5 for the second.

First: G10C C34G G67U
Second: G10C C34G G67A
The yeast fitness of the first is higher: 0.584 for the first, at most 0.5 for the second.

Compared with G10C A36C, G10C C60U C62U A70C is lower in yeast fitness: 0.712 for the first, at most 0.5 for the second.

C11A A14G A43C A57G U59C G63A A70G and G10C U26C A45G U53C A65C cannot be ordered by yeast fitness: at most 0.5 for the first, at most 0.5 for the second.

First: G10C G51C C61U
Second: G10C C46A
The yeast fitness of the first is lower: at most 0.5 for the first, 0.626 for the second.

First: G10C C46U
Second: G10C C34G G56C
The yeast fitness of the first is higher: 0.611 for the first, 0.52 for the second.

Going from C11A A15G C22U C29A A43U A45G A57U to G10C C27U U47G, the yeast fitness rises from at most 0.5 to 0.632.

First: G10C A21C C66G
Second: G10C C31U
The yeast fitness of the first is lower: at most 0.5 for the first, 0.78 for the second.

First: G10C C27U
Second: G10C A36U U53A C60A
The yeast fitness of the first is higher: 0.679 for the first, 0.548 for the second.

First: C11A A14G A43C A57G U59C A70G
Second: G10C U16A A65G
The yeast fitness of the first is higher: 0.542 for the first, at most 0.5 for the second.

Going from G10C C33G A43G C46G C62G to C11A A57C, the yeast fitness rises from 0.562 to 0.675.

C11A A57U and G10C U28G G39A C49A cannot be ordered by yeast fitness: at most 0.5 for the first, at most 0.5 for the second.

Compared with G10C C27G A42C C49A, C11A A14G A20U C22G C24U G48C G52A is higher in yeast fitness: at most 0.5 for the first, 0.57 for the second.

G10C A37C C60G and G10C C29U G56A C61U cannot be ordered by yeast fitness: at most 0.5 for the first, at most 0.5 for the second.

Compared with G10C A70U, G10C A70G is lower in yeast fitness: 0.75 for the first, 0.644 for the second.

Compared with G10C U26C, C11A C24G is lower in yeast fitness: 0.673 for the first, 0.52 for the second.

Compared with G10C A57C U64A, G10C G12A A15G G63A is higher in yeast fitness: at most 0.5 for the first, 0.643 for the second.

G10C A37U G52A C66U and G10C C33A G48A cannot be ordered by yeast fitness: at most 0.5 for the first, at most 0.5 for the second.

G10C C49U C66G and G10C C24U G52A G56A cannot be ordered by yeast fitness: at most 0.5 for the first, at most 0.5 for the second.

Compared with C11A C22A, G10C C34G is lower in yeast fitness: 0.626 for the first, 0.501 for the second.

In the case of G10C C34U, the yeast fitness is reported as 0.565.
